Measured values as given in PMC12749109 (Nature Communications, 2025).
Entries after “also recorded” stand apart in the source; their conditions may differ. Like-named read-outs stand apart in the source and are kept apart here.

Tests used:
[1] = system: DSS-induced colitis; assay: DSS-induced colitis with M871 or SNAP37889 ± cGAL29, overall; type: in vivo; conditions: mouse
Summary of the method: (§1)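 Male C57BL/6 mice (20 ± 2 g, 7–8 weeks) received 3% DSS with daily i.p. test peptide (3 μM). A GALR2 or GALR3 antagonist (10 nmol/mouse, in 10% DMSO/40% PEG 300/30% Tween-20/20% saline) was given 30 min before each peptide dose. Controls followed the standard DSS protocol.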

[2] = system: Caco2 cells; assay: RT-qPCR cytokine expression, Caco2 cell inflammation model with GALR antagonists; type: cell-based, human; conditions: Caco-2 inflammation model, IL-1β + TNF-α
[3] = system: DSS-induced colitis; assay: DSS-induced colitis with M871 or SNAP37889 ± cGAL53, overall; type: in vivo; conditions: mouse, 3% DSS; antagonist 10 nmol/mouse + cGAL53 3 μM
Summary of the method: as §1

[4] = system: Gnaq; assay: 2% DSS colitis in Gnaq cKO mice, overall; type: in vivo, mouse; conditions: Gnaq cKO (gut epithelial) mice, vs AAV control mice
Summary of the method: (§2)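 Male Arrb2fl/fl or Gnaqfl/fl mice (7–8 weeks) were fasted overnight, anaesthetised, and given 100 μL AAV8-Vil-cre or AAV8-Vil-null (1E+11 vg/mL) by catheter 4 cm into the colon. One week later they received 2% DSS in drinking water for 7 days. Read-outs were body weight, DAI, colon length, H&E, serum IL-6/IL-1β ELISA, and colonic Il6/Tnf/Il1b/Tgfb1/Tjp1/Ocln mRNA.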

[5] = system: GALR2; assay: SRE-luc luciferase; type: cell-based; conditions: HEK293, GALR2, luciferase, 12 h
Summary of the method: (§3)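 HEK293 cells were transfected (Lipofectamine) with empty pcDNA3.1 or GALR plasmid (2 μg) plus CRE, NFAT-RE or SRE luciferase reporter. After 36 h, medium was replaced with serum-free medium containing test peptide, diluted in DMEM from a 1 mM water stock, for 12 h. Luciferase was read 48 h post-transfection. Technical triplicate; mean ± SD; 37 °C, 5% CO2.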

[6] = system: GALR3; assay: DSS-induced colitis in Galr3-KO mice, overall; type: in vivo, mouse; conditions: 3% DSS, cGAL53 3 μM
[7] = system: GALR3; assay: Tango β-arrestin2 recruitment, HTLA cells; type: cell-based
Summary of the method: (§4)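 Tango assay used HTLA cells, a HEK293T line expressing a tTA-dependent luciferase reporter and β-arrestin2, transfected with GALR plasmid (2 μg). Test peptide in serum-free DMEM was added 36 h post-transfection for 12 h, then luciferase activity was measured. Mean ± SD.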

[8] = system: ARRB2; assay: 2% DSS colitis in Arrb2 cKO mice, overall; type: in vivo, mouse; conditions: Arrb2 cKO (gut epithelial) mice, vs AAV control mice
Summary of the method: as §2

[9] = system: GALR2; assay: NFAT-luc luciferase; type: cell-based; conditions: HEK293, GALR2, luciferase, 12 h
Summary of the method: as §3

[10] = system: GALR3; assay: CRE-luc luciferase; type: cell-based; conditions: HEK293, GALR3, luciferase, 12 h
Summary of the method: as §3

[11] = system: GALR1; assay: NFAT-luc luciferase; type: cell-based; conditions: HEK293, GALR1, luciferase, 12 h
Summary of the method: as §3

[12] = system: DSS-induced colitis; assay: H&E histology/HAI and endoscopy, DSS-induced colitis, wild-type mice; type: in vivo; conditions: mouse, 3% DSS, peptide 3 μM daily i.p.
Summary of the method: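 Colons from mice given 3% DSS (8 days) and daily i.p. test peptide (3 μM) were fixed in 4% paraformaldehyde, paraffin-embedded, sectioned and H&E-stained. Sections were scored for epithelial damage, inflammatory infiltration, crypt loss and ulceration; n = 6/group.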

[13] = Tolerability of peptide alone in healthy male mice, overall; type: in vivo, mouse; conditions: daily i.p. for six consecutive days
Summary of the method: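 Healthy male mice received daily i.p. test peptide for six consecutive days alongside a saline-injected control group. Body weight, water intake, food intake and colon length were recorded.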

[14] = system: GALR1; assay: Tango β-arrestin2 recruitment, HTLA cells; type: cell-based
Summary of the method: as §4

[15] = system: GALR1; assay: SRE-luc luciferase; type: cell-based; conditions: HEK293, GALR1, luciferase, 12 h
Summary of the method: as §3

[16] = system: DSS-induced intestinal inflammation; type: in vivo, chicken; conditions: chicken, 4% DSS oral gavage, daily i.p. peptide
Summary of the method: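 Forty 21-day-old male yellow-feathered broilers were split into control, DSS and two peptide groups under 24 h light, with free food and water. DSS groups were gavaged with […] of 4% DSS daily from day 21 to 29. Treated birds got 100 μL of 50 μM peptide i.p. daily. TNF-α, IL-1β and IL-6 were measured by ELISA in jejunum/ileum homogenates (1:9 w/v ice-cold PBS, pH 7.4; 5000 × g, 10 min, 4 °C).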

[17] = system: DSS-induced colitis; assay: DSS-induced colitis in wild-type mice, overall therapeutic efficacy; type: in vivo, mouse; conditions: for alleviation of colitis / intestinal inflammation, overall: chicken and mouse colitis models, overall statement
[18] = system: DSS-induced colitis; assay: DSS-induced colitis, female mice, overall therapeutic efficacy; type: in vivo, mouse; conditions: female C57BL/6 mice, 2.5% DSS, peptide 3 μM daily i.p.
Summary of the method: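 Female C57BL/6 mice (9–10 weeks, 20 ± 2 g) were randomised into four groups and given 2.5% DSS in drinking water ad libitum for 8 days, with daily i.p. test peptide (3 μM). Body weight was recorded daily. Colon length was measured after sacrifice, and distal colon was fixed in 4% formalin.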

[19] = system: ZO-1, occludin; assay: IHC of ZO-1 and occludin in colon, DSS-induced colitis, wild-type mice; type: in vivo; conditions: mouse colon, 3% DSS, peptide 3 μM daily i.p.
Summary of the method: (§5)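 Colon sections from DSS-treated mice were incubated overnight at 4 °C with anti-ZO-1 (1:1000) or anti-occludin (1:200), then HRP-conjugated secondary antibody. Signal was developed with DAB, sections counterstained with hematoxylin, and staining quantified by image analysis.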

[20] = system: GALR2; assay: Tango and BRET β-arrestin2 recruitment; type: cell-based
Summary of the method: as §4

[21] = system: colon transcriptome; assay: RNA-seq of colon tissue, DSS-induced colitis mice; type: in vivo; conditions: mouse colon
Summary of the method: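 Total RNA was extracted from mouse colon with Trizol, sequenced on BGIseq500 and mapped to the mouse genome. Data were analysed in R and reported as mean ± SEM.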

[22] = system: mGALR2 mutants; assay: Tango β-arrestin2 recruitment, binding-site mutants; type: cell-based, mouse
[23] = system: TNBS-induced colitis; assay: TNBS-induced colitis in C57BL/6 mice, overall therapeutic efficacy; type: in vivo, mouse; conditions: TNBS intrarectal, peptide 3 μM
Summary of the method: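 Male C57BL/6 mice (8–12 weeks) under 1.5% isoflurane received 100 μL of 2.5% TNBS (5% TNBS in water mixed 1:1 with ethanol) into the colon lumen. Controls received 50% ethanol only. Test peptide was given at 3 μM. Weight was monitored daily, and mice were killed 72 h after induction for colon length and histology; n = 6/group.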

[24] = system: GALR3; assay: NFAT-luc luciferase; type: cell-based; conditions: HEK293, GALR3, luciferase, 12 h
Summary of the method: as §3

[25] = system: Caco2 cells; assay: RT-qPCR cytokine expression, Caco2 cell inflammation model; type: cell-based, human; conditions: IL-1β + TNF-α
[26] = system: ZO-1, occludin; assay: IHC of ZO-1 and occludin in colon, Galr2-KO mice; type: in vivo, mouse; conditions: DSS, compared with Galr2 KO-DSS group
Summary of the method: as §5

[27] = system: GALR2; assay: DSS-induced colitis in Galr2-KO mice, overall; type: in vivo, mouse; conditions: Galr2-KO mice (or GALR2 inhibition where stated), cGAL53 3 μM
[28] = system: GALR2; assay: CRE-luc luciferase; type: cell-based; conditions: HEK293, GALR2, luciferase, 12 h
Summary of the method: as §3

[29] = system: GALR2; assay: G protein versus β-arrestin2 signaling bias at GALR2; type: cell-based
[30] = system: GALR3; assay: SRE-luc luciferase; type: cell-based; conditions: HEK293, GALR3, luciferase, 12 h
Summary of the method: as §3

[31] = system: intestinal barrier; assay: FD4 intestinal permeability, Galr2-KO mice; type: in vivo, mouse; conditions: Galr2-deficient mice, DSS
Summary of the method: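 Mice were fasted 12 h before and during the test, then gavaged with FITC-dextran FD4 (25 mg/mL in 0.05 M PBS) at 20 mL/kg. Plasma was collected 3 h later, diluted 1:2 in PBS, and fluorescence read at excitation 490 nm / emission 520 nm.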

[32] = system: GALR1; assay: CRE-luc luciferase; type: cell-based; conditions: HEK293, GALR1, luciferase, 12 h
Summary of the method: as §3

[33] = system: GALR2b; assay: Tango β-arrestin2 recruitment, HTLA cells; type: cell-based, chicken
Summary of the method: as §4

O=C1C(=Nc2cccc(C(F)(F)F)c2)c2ccccc2N1c1ccccc1 [SNAP37889]
effect of antagonist on therapeutic efficacy of cGAL29 [1]: exerted inhibitory effects on the therapeutic efficacy of cGAL29
block of anti-inflammatory effect of cGAL53 by antagonist [2]: not by SNAP37889
effect of antagonist on ability of cGAL53 to alleviate colitis [3]: cGAL53 was still effective in treating colitis symptoms in mice

GWTLNSAGYLLGPRRIDHLLMIKEMPIARGREEAPGA-YAVDNHRSFNDKHGFT-NH2 [cGAL53]
ability to alleviate weight loss, colon shortening, intestinal damage, inflammation [4]: significantly reduced
Gi (SRE-luc) activation [5]: can activate; also recorded: activated
colitis symptoms [6]: significant improvement in colitis symptoms
ARRB2 (β-arrestin2) recruitment [7]: significantly enhanced
therapeutic effects (weight loss, colon shortening, intestinal damage, inflammation) [8]: significantly diminished; also recorded: negated the therapeutic effects
Gq (NFAT-luc) activation [9]: can activate; also recorded: activated
Gs (CRE-luc) activation [10]: can activate
Gq (NFAT-luc) activation [11]: not GALR1
endoscopic and colon tissue damage scores [12]: most pronounced improvements
body weight, water and food intake, colon length (tolerability) [13]: neither peptide affected body weight, water, and food intake, nor colon length, indicating good tolerability
ARRB2 (β-arrestin2) recruitment [14]: significantly enhanced
Gi (SRE-luc) activation [15]: not GALR1
IBD-related symptoms in DSS-treated chickens [16]: ameliorated IBD-related symptoms in chickens, manifested as reductions of body weight loss, intestinal bleeding points and tissue damage
IBD-related symptoms in DSS-treated chickens ([16]; listed as GAL53): superior therapeutic efficacy
colitis symptoms ([17]; WT mice, 3% DSS, cGAL53 3 μM): significant improvement in colitis symptoms
alleviation of colitis / intestinal inflammation, overall [17]: superior therapeutic efficacy compared to the conserved GAL29 peptide; also recorded: superior protective effects against DSS-induced inflammation in both chickens and mice; also recorded: alleviates colitis-associated weight loss, colon shortening, bleeding, and inflammation in both chickens and mice; also recorded: greater therapeutic efficacy in treating intestinal inflammation in chickens and mice
alleviation of colitis / intestinal inflammation, overall ([17]; listed as GAL53): superior protective effects against intestinal inflammation in birds and mammals; also recorded: exerts protective effects in chemical models of IBD
alleviation of colitis / intestinal inflammation, overall ([17]; listed as chicken GAL53): superior efficacy over the conserved GAL29
DSS-induced body weight reduction, colon shortening and DAI increase ([17]; mouse, 3% DSS in drinking water, peptide 3 μM daily i.p.): superior therapeutic efficacy over the shorter galanin variants (cGAL29 and hGAL30); also recorded: superior therapeutic efficacy in mouse colitis compared to cGAL29
therapeutic effect in female mice with DSS-induced colitis [18]: superior therapeutic benefits
ZO-1 and occludin protein and mRNA levels [19]: markedly enhanced
ARRB2 (β-arrestin2) recruitment [20]: significantly enhanced; also recorded: preferentially activated ARRB2
DSS-changed pathways (KEGG) [21]: significantly modulated
expression levels of immune-related genes [21]: significantly reduced
inflammation-related pathways (GSVA) ([21]; compared to cGAL29): significantly greater reductions
β-arrestin2 recruitment after mutation of predicted unique binding sites [22]: affected
TNBS-induced colitis (colon length, histopathological damage) [23]: more effective than cGAL29, nearly reversing the colon length and histopathological damage
Gq (NFAT-luc) activation [24]: can activate
concentration giving (similar) anti-inflammatory effect [25]: 0.1 µM
expression of Il6, Il23 and Tgfb1 induced by IL-1β and TNF-α ([25]; RT-qPCR): reduced
expression of ZO-1 and occludin [26]: did not increase
colitis symptoms / effects of cGAL53 [27]: abolished in Galr2-deficient mice; also recorded: did not exhibit any change; also recorded: completely abolishes the effects of cGAL53
Gs (CRE-luc) activation [28]: can activate; also recorded: activated
bias at GALR2 [29]: β-arrestin2- biased agonizts of GALR2
G protein activation / ARRB2 recruitment via GALR2 ([29]; GALR2, overall statement): significantly enhances the recruitment of ARRB2 to GALR2
Gi (SRE-luc) activation [30]: can activate
circulating FD4 tracer levels [31]: remained unchanged
Gs (CRE-luc) activation [32]: not GALR1
ARRB2 (β-arrestin2) recruitment [33]: significantly enhanced
